# Test results taken from ChEMBL document CHEMBL4020707, “Exploring the influence of indololactone structure on selectivity for binding to the C1 domains of PKCα, PKCε, and RasGRP” (Bioorg Med Chem, 2017).
# Key:
# [1] = biological target: T1, Protein kinase C epsilon type (Homo sapiens, UniProt Q02156); test: Displacement of [20-3H]phorbol 12,13-dibutyrate from PKCepsilon (unknown origin) in the presence of porcine brain phosphatidylserine by scintillation counting
# T1 sequence (Q02156 whole entry): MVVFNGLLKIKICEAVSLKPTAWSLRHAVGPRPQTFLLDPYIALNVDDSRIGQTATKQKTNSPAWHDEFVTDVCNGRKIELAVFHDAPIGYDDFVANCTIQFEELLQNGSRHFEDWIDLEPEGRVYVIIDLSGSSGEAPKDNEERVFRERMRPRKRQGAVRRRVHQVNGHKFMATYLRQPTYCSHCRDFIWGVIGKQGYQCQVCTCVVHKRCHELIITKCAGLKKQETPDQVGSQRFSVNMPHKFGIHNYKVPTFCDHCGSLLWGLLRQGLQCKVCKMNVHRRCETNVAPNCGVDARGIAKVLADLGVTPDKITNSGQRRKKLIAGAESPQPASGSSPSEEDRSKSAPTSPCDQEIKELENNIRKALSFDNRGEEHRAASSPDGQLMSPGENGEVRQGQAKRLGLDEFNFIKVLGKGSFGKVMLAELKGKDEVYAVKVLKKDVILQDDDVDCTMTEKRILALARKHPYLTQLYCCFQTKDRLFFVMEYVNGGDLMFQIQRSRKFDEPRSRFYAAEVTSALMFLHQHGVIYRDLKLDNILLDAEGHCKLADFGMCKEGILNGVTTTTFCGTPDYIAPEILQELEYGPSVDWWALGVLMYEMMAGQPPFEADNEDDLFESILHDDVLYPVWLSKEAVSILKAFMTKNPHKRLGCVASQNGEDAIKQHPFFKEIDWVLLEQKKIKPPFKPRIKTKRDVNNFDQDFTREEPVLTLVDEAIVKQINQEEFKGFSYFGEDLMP
# Method in brief: (§1)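 Competitive binding against bound [20-3H]PDBu with 100 μg/ml phosphatidylserine present. Each curve used six ligand concentrations, each measured in triplicate. IC50 was obtained by least-squares fit of a theoretical sigmoidal competition curve. Ki was calculated from IC50 after correcting for competition by [3H]PDBu. Values are mean ± SE of at least three independent experiments.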
# Homo sapiens [2] = organism: Homo sapiens; test: Selectivity index, ratio of Ki for PKCalpha (unknown origin) to Ki for PKCepsilon (unknown origin)
# [3] = biological target: T2, RAS guanyl-releasing protein 1 (Homo sapiens, UniProt O95267); test: Displacement of [20-3H]phorbol 12,13-dibutyrate from RasGRP1 (unknown origin) in the presence of porcine brain phosphatidylserine by scintillation counting; method in brief: as §1
# T2 sequence (O95267 whole entry): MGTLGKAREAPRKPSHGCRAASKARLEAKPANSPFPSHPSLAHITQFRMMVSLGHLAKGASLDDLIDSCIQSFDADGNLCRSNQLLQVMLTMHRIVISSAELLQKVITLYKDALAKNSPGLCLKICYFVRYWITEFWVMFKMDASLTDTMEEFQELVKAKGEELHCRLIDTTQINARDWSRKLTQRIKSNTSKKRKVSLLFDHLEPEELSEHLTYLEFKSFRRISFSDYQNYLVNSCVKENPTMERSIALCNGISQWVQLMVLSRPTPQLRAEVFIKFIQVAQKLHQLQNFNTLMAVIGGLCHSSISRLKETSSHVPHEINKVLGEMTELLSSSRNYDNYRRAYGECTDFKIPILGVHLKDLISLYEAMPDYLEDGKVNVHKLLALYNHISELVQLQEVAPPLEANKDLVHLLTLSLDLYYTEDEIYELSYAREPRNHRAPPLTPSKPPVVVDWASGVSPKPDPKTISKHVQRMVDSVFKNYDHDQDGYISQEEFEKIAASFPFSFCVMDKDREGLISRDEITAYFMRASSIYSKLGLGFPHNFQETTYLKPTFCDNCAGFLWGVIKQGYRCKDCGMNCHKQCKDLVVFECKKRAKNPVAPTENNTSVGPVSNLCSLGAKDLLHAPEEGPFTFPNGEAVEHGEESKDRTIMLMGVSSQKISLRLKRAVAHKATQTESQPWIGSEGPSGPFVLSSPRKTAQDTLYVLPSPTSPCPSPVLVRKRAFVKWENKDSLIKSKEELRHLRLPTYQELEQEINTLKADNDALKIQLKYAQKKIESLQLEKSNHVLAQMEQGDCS
# [4] = biological target: Protein kinase C alpha type (Homo sapiens, UniProt P17252); test: Displacement of [20-3H]phorbol 12,13-dibutyrate from PKCalpha (unknown origin) in the presence of porcine brain phosphatidylserine by scintillation counting; method in brief: as §1
# Homo sapiens [5] = organism: Homo sapiens; test: Selectivity index, ratio of Ki for PKCepsilon (unknown origin) to Ki for RasGRP1 (unknown origin)
# Homo sapiens [6] = organism: Homo sapiens; test: Selectivity index, ratio of Ki for PKCalpha (unknown origin) to Ki for RasGRP1 (unknown origin)
Ki [1] [nM],Ratio Ki (Homo sapiens [2]),Ki [3] [nM],Ki [4] [nM],Ratio Ki (Homo sapiens [5]),Ratio Ki (Homo sapiens [6]),SMILES
119,2.2,40,257,3,6.5,Cc1ccc(C#Cc2ccc(/C=C3\CC(CO)(COC(=O)c4cn(C)c5ccccc45)OC3=O)cc2)cc1 (stereo not drawn)
55,1.5,22.6,83.1,2.4,3.7,CC(C)CC(C/C=C1/CC(CO)(COC(=O)c2cn(C)c3ccccc23)OC1=O)CC(C)C (stereo not drawn)
131,0.89,22.6,116,5.8,5.1,Cc1ccc(C#Cc2ccc(C=C3CC(CO)(COC(=O)c4cn(C)c5ccccc45)OC3=O)cc2)cc1 (stereo not drawn)
295,1.7,133,504,2.2,3.8,CCCC(/C=C1\CC(CO)(COC(=O)c2cn(C)c3ccccc23)OC1=O)CCC (stereo not drawn)
27.3,2.7,31.3,73,0.87,2.3,CC(C)CC(C/C=C1\CC(CO)(COC(=O)c2cn(C)c3ccccc23)OC1=O)CC(C)C (stereo not drawn)
31,0.42,0.58,12.9,53,22,CCCC(CCC)C(=O)OCC1(CO)C/C(=C\c2cn(C)c3ccccc23)C(=O)O1 (stereo not drawn)
59.6,1.8,63.3,106,0.94,1.7,CCCCCCCCC/C=C1\CC(CO)(COC(=O)c2cn(C)c3ccccc23)OC1=O (stereo not drawn)
301,2.3,666,698,0.45,1.08,CC(C)=C1CC(CO)(COC(=O)c2cn(C)c3ccccc23)OC1=O (stereo not drawn)
